From PubChem
Hits are enriched below; roughly 2.3% of the tested compounds scored in any of these assays.
Env fusion inh = inhibitors of HIV-1 Env-driven cell-cell fusion, primary screen, HeLa-JRFL effector, CEM21 target cells, luciferase. 360,000 compounds, 1.1% hits. inhibition, % at 12.3 µM;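 active = mean replicate inhibition score of at least 50 and every replicate individually at or above 50; inconclusive = only one of the two criteria met; inactive = mean below 50 and not all replicates reaching 50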
PfHsp90 set2 = growth inhibition of PfHsp90-expressing yeast, primary screen, antimalarial PfHsp90 inhibitor project, S. cerevisiae, BacTiter-Glo luminescence, single point, set 2; BacTiter-Glo ATP, 48 h; yeast lacking PDR1 and PDR3 efflux regulators; inhibition, % at 9.4 µM; 310,000 compounds, 0.32% hits;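 active = every replicate shows inhibition above about 80%, whatever the replicate mean, limit read from the data; inconclusive = mean inhibition reaches the set limit but some replicate falls short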
N-glyco inh = increase of ERlucT glycosylation luciferase signal, primary screen, N-linked glycosylation inhibitor project, D54 ERlucT cells, luminescence, set 2; D54 ERlucT glycosylation luciferase reporter, 24 h; percent of 100 nM tunicamycin response; 360,000 compounds, 0.23% hits; reporter increase, % at 12.5 µM;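 active = mean luciferase reporter signal, scaled so untreated is 0 and the glycosylation-blocking control 100, at or above a set limit in every replicate; inconclusive = mean reaches the limit but not every replicate does; inactive = mean below the limit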;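 also: luciferase carries N-glycosylation sites so blocking glycosylation raises the light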
Rtt109 Vps75 = inhibitors of C. albicans Rtt109/Vps75 HAT, primary screen, biochemical, ThioGlo CoA-SH fluorescence, plate reader | Histone acetyltransferase RTT109 (Candida albicans (strain SC5314 / ATCC MYA-2876)), … | purified Rtt109/Vps75, 4 h | inhibition, % at 34.9 µM | 330,000 compounds, 0.16% hits | AID 540336, 2011;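 active = inhibition of at least 50% in every replicate; inconclusive = best replicate reaches 50% inhibition but some replicates fall short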
Target sequence (Q5AAJ8 whole entry, looked up): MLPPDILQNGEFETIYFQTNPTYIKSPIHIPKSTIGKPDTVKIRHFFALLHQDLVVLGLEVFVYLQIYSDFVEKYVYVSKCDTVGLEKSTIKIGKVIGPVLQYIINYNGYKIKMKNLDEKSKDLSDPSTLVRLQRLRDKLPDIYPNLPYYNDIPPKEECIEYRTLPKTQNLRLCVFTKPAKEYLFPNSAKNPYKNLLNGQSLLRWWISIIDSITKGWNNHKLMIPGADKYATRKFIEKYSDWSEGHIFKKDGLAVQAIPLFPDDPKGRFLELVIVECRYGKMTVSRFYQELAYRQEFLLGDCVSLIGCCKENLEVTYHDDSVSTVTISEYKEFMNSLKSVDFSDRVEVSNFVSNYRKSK
PAX8 inh HTS = inhibitors of PAX8-driven TPO luciferase reporter, primary screen, RMG-I cells, single concentration. SteadyGlo, 24 h. inhibition, % at 12.6 µM. 360,000 compounds, 1.2% hits;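 active = mean replicate inhibition at least 60% with every replicate also reaching 60%; inconclusive = only one of the two criteria is met; inactive = mean below 60% and not all replicates reaching 60%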;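 also: luciferase light reporting Pax8 driven TPO promoter activity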
Arrestin-AP2 inh = inhibitors of beta-arrestin/AP2 binding, primary screen, biochemical, GPCR trafficking, flow cytometry; beta-arrestin 1 C-terminal peptide binding to AP2 beta2-adaptin appendage (human); FITC-arrestin peptide / GST-AP2 beads; AP2 beta2 appendage carries R879A mutation; inhibition, % at 10 µM; 340,000 compounds, 0.31% hits; AID 504490, 2011;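 active = inhibition above a set limit, near 3 SD of compounds lacking own fluorescence, cut at about 54% in these data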
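Measured by: flow cytometry, FL1 (488/535 nm); Material: AP2 appendage R879A on GSH beads; Evaluation: percent response; Timing: pre-incubation 12 min, peptide binding 1 h, room temperature; Also added: 50 nM FITC-arrestin peptide; Medium: PBS with 0.05% Tween 20 and 0.1% BSA.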
Hits are given with their value; 0 = inactive; ? = inconclusive; - = no result given; ! = a repeat was not active; [ ] = another dose, or the depositor's remark.

SMILES	Env fusion inh	PfHsp90 set2	N-glyco inh	Rtt109 Vps75	PAX8 inh HTS	Arrestin-AP2 inh
COCCn1c(N)c(C#N)c2nc3ccccc3nc21	0	0	0	0	-	0
O=C(Nc1ccccc1Cl)N1C[C@@H]2[C@H](c3ccccc31)[C@H](CO)N2C(=O)c1cccnc1	-	-	-	-	0	-
O=C(Cn1nc(CNc2ccc(Br)cc2)[n+]2c1CCCCC2)c1ccc([N+](=O)[O-])cc1	0	0	0	0	71	0
COc1ccc(NC(=O)Nc2ccc3c(c2)CC(=O)N([C@@H](C)CO)C[C@H](C)[C@@H](CN(C)S(=O)(=O)c2cccs2)O3)cc1	0	-	-	-	0	-
CCOc1c(C)cnc2c1c(=O)n(Cc1ccc(Cl)cc1)c(=O)n2C	85.0	0	0	0	0	0
CC(C)NC(=O)N(C)C[C@@H]1Oc2ccc(NC(=O)Nc3ccccc3)cc2C(=O)N([C@@H](C)CO)C[C@H]1C	0	-	-	-	0	-
COCC#Cc1cnc2c(c1)C(=O)N([C@H](C)CO)C[C@H](C)[C@@H](CN(C)C(=O)C1CCC1)O2	0	-	-	-	-	-
COc1ccc(-n2cc(-c3ccccc3)c3c(N4CCOCC4)ncnc32)cc1	0	0	0	0	63.9	0
Cc1ccc(S(=O)(=O)Nc2ccc3c(c2)C(=O)N([C@H](C)CO)C[C@H](C)[C@H](CN(C)C(=O)c2ccccc2)OCCCC[C@@H](C)O3)cc1	0	-	-	-	0	-
CC(C1CC1)N(Cc1ccccc1)C(=S)Nc1ccccc1 (stereo not drawn)	0	0	0	0	0	0
O=C(Nc1ccc(F)cc1)N1CCCCN2[C@H](CO)[C@@H](c3ccc(-c4ccccc4F)cc3)[C@@H]2C1	-	-	-	-	0	-
C[C@@H]1CN([C@@H](C)CO)S(=O)(=O)c2ccc(/C=C/c3ccccc3)cc2O[C@@H]1CN(C)C(=O)C1CC1	55[16.7 µM]	-	-	-	-	-
C[C@@]12C(=O)N(CC3CCCO3)CC(=O)N1[C@H]1c3cc(Cl)ccc3OC[C@@H]1[C@@H]2c1ccccc1 (stereo partly drawn)	80	0	0	0	0	0
O=C(C[n+]1cc(-c2ccc(Cl)cc2)n2c1CCC2)Nc1nc(-c2ccccc2)cs1	0	0	0	0	0	0
O=C(c1ccccc1)N1Cc2ccccc2C[C@]2(N=C(c3ccc(OCCCO)cc3)O[C@@H]2c2ccccc2)C1=O	0	-	-	-	68	-
CCOC(=O)c1ccc2[nH]c3c(c2c1)CCCCC3=O	-	0	0	0	-	0
CC(C)NC(=O)N1[C@H](CO)[C@@H](c2ccccc2)C12CN(C(=O)CN(C)C)C2	-	-	-	-	0	-
C[C@H]1CCCCO[C@H](CN(C)Cc2ccc(C(F)(F)F)cc2)[C@@H](C)CN([C@@H](C)CO)C(=O)c2cc(NS(=O)(=O)c3ccccc3)ccc2O1	0	-	-	-	65.3	-
Cc1noc(C)c1S(=O)(=O)Nc1ccc2c(c1)C(=O)N([C@@H](C)CO)C[C@@H](C)[C@H](CN(C)Cc1ccc(C(=O)O)cc1)OCCCC[C@H](C)O2	0	-	-	-	0	-
COc1cc(OC)c2c(-c3cccc(-c4ccc(C(C)=O)cc4)c3)cc(=O)oc2c1	-	0	0	0	-	0
N/C(=N\OC(=O)c1ccccc1)c1ccccn1	0	0	0	-	0	0
C[C@H](CO)N1C[C@H](C)[C@H](CN(C)S(=O)(=O)c2cccs2)Oc2ccc(NC(=O)Nc3ccccc3)cc2CC1=O	105[16.7 µM]	-	-	-	0	-
Cc1ccc2nc(-c3ccc(NC(=S)NC4CC(C)(C)NC(C)(C)C4)cc3)sc2c1	0	0	0	62	91	0
O=C(CSc1ccccc1C(=O)NCc1ccccc1)NC12CC3CC(CC(C3)C1)C2	76	0	0	0	0	0
C[C@@H]1CN([C@@H](C)CO)C(=O)c2cc(-c3ccc(F)cc3)cnc2O[C@@H]1CN(C)C(=O)c1ccncc1	0	-	-	-	-	-
SMILES	Env fusion inh	PfHsp90 set2	N-glyco inh	Rtt109 Vps75	PAX8 inh HTS	Arrestin-AP2 inh
C(=C\c1nc2ccccc2[nH]1)/c1ccccc1	0	78	0	0	-	0
CC1Oc2cc3oc4c(O)c(O)ccc4c(=O)c3c(O)c2C1(C)C (stereo not drawn)	-	104	0	0	-	0
COc1cc(/C=N\NC(=O)c2ccc(-c3ccccc3)cc2)cc(OC)c1OC(C)=O	0	0	0	0	100	0
Oc1cccc2ccc(/C=C/c3ccccc3Br)nc12	0	98	0	0	0	0
COc1ccc(C[C@@H]2CCn3cc(nn3)COC[C@H](CC(C)C)NC2=O)cc1	0	-	-	-	0	-
C[C@H](CO)N1C[C@H](C)[C@H](CN(C)CC2CC2)OCCCC[C@H](C)Oc2ccc(NC(=O)Nc3cccc4ccccc34)cc2C1=O	62[16.7 µM]	-	-	-	0	-
C[C@@H]1CN([C@@H](C)CO)C(=O)CCCn2cc(nn2)CO[C@@H]1CN(C)C(=O)Nc1ccc(F)cc1	-	-	-	-	0	-
Cc1ccc(S(=O)(=O)N(C)Cc2ccc(C(=O)N/N=C/c3ccc(OC(F)F)cc3OC(F)F)cc2)cc1	66	0	0	0	0	0
Cc1ccc(C(C)C)cc1NC(=O)Nc1ccc([N+](=O)[O-])cc1	0	0	0	0	62.5	0
CC1C(=O)Nc2ccc(S(=O)(=O)N3CCN(c4cccc(C(F)(F)F)c4)CC3)cc2NC1=O (stereo not drawn)	0	0	0	0	68	0
COc1ccc(NC(=O)Nc2ccc3c(c2)CC(=O)N([C@@H](C)CO)C[C@H](C)[C@@H](CN(C)Cc2ccc(C(F)(F)F)cc2)O3)cc1	0	-	-	-	70	-
Cc1csc(NC(=O)c2cn3ccccc3n2)n1	0	0	0	0	78.4	0
C[C@H](CO)N1C[C@H](C)[C@H](CN(C)S(=O)(=O)c2cn(C)cn2)Oc2ccc(NC(=O)Nc3ccc(C(F)(F)F)cc3)cc2CC1=O	0	0	59.8	0	0	0
COc1ccccc1-c1ccc2c(c1)C(C)(Cc1ccc(Cl)cc1)C(=O)N2 (stereo not drawn)	0	-	0	-	0	-
C[C@@H]1CN([C@H](C)CO)C(=O)Cc2cc(NC(=O)Cc3ccccc3)ccc2O[C@@H]1CN(C)Cc1ccc(C(=O)Nc2ccccc2N)cc1	-	-	-	-	0	-
C[C@@H]1CN([C@@H](C)CO)C(=O)Cc2cc(NC(=O)Nc3ccc(C(F)(F)F)cc3)ccc2O[C@@H]1CN(C)S(=O)(=O)c1ccc(Cl)cc1	0	0	0	0	95.8	0
